MC4R barr agon – agonists of human melanocortin 4 receptor (MC4R) beta-arrestin | P32245 | U2OS MC4R beta-arrestin complementation, luminescence; percent of melanotan II response, DMSO zero | activation, % at 8.9 µM | 0.98% of 360,000 active;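 active = activation above a per-plate cutoff, the mean activation of sample wells on that plate plus 3 SD, cut at about 8% in these data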
TLR9-MyD88 block – blocks human TLR9 binding to MyD88; Q9NR96+Q99836; inhibition, % at 4.98 µM; 0.21% of 340,000 active; CHO BLA complementation TLR9-MyD88, CCF4 FRET ratio; AID 504734;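 active = inhibition above the mean over all tested compounds plus 3 SD, cut at about 21% in these data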;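 note: 0% = DMSO only wells and 100% = clavulanate BLA inhibitor control wells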
Target sequence (Q99836 whole entry, looked up): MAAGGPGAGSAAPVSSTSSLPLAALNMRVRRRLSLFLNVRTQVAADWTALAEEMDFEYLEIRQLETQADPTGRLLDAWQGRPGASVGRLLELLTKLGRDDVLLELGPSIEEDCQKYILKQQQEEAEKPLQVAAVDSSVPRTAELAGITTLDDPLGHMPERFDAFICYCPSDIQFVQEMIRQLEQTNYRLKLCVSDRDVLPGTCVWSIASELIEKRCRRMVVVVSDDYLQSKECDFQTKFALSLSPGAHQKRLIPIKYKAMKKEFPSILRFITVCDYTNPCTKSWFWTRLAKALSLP
Target sequence (Q9NR96 whole entry, looked up): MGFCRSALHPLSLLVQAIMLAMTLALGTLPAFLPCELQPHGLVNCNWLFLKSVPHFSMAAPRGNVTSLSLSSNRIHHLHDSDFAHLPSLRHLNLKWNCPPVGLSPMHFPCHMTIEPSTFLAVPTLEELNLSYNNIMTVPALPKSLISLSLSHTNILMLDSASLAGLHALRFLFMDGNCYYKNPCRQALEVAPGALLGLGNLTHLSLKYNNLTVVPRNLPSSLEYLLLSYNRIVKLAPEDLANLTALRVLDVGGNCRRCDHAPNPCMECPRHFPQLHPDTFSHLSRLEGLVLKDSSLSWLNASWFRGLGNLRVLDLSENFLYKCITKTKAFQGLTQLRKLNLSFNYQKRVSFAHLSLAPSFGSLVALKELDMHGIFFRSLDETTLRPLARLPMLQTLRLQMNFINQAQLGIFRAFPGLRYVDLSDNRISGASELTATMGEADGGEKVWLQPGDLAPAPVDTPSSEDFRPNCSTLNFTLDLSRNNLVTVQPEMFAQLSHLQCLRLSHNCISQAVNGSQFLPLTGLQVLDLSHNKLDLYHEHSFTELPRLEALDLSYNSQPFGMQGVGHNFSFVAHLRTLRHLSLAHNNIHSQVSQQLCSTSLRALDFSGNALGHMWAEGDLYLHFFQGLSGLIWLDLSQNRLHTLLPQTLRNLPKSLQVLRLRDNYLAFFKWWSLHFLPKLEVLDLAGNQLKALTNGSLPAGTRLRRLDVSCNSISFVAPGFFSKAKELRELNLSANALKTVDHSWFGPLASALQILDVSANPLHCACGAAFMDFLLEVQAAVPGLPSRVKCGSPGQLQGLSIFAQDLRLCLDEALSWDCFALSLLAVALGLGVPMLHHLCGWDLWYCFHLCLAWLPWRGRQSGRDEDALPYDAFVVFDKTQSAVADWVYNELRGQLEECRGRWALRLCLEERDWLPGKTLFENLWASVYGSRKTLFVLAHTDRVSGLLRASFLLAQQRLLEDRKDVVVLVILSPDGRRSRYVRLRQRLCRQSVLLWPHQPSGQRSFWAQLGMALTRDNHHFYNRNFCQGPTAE
TLR4 MyD88 comp – blocks binding of human TLR4 to MyD88 | AID 861 | inhibition, % at 8.4 µM | O00206+Q99836 | HeLa CL3-4 TLR4/MyD88 BLA complementation, FRET ratio | 0.18% of 200,000 active; in the data active = inhibition above about 25%;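 note: 0% = vehicle and 100% = reference inhibitor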
beta cell repl – inducers of beta-cell replication in MIN6 cells | proliferation, % at 10 µM | AID 2380 | 0.29% of 330,000 active | MIN6 cells proliferation, ATPlite luminescence, 48 h; cells starved in 0.2% serum; 100% = growth in 10% serum;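 active = compounds whose signal lies at least 3.5 SD above the mean of all wells on their plate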;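 note: 0% = DMSO-treated cells in low-serum medium and 100% = 10% serum control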
NOD2 RIPK2 PPI – blocks binding of human NOD2 to RIPK2. CHO BLA complementation NOD2-RIPK2, CCF4 ratio. inhibition, % at 4.98 µM. 0.38% of 360,000 active. AID 624267; in the data active = inhibition above about 21%;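 note: 0% = vehicle only and 100% = reference blocker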
MC4R antag cAMP – blocks human MC4R cAMP signaling; P32245; MC4R-expressing cells, MTII-stimulated cAMP, LANCE TR-FRET; inhibition, % at 6.5 µM; 0.48% of 360,000 active; AID 540295;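 active = inhibition above its plate's cutoff, the mean of tested wells on that plate plus 3 SD, cut at about 29% in these data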;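 note: 0% = Melanotan II alone and 100% = Melanotan II plus saturating MCL0020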
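Material – human MC4R-expressing U2OS cells · Repeats – no replicates · Detection – TR-FRET with Eu-cAMP and labeled anti-cAMP, 671 nm · Times – compound 30 min, challenge 1 h, detection 1 h · Compound – single nominal compound dose of 6.5 µM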
MC4R barr conf – human MC4R beta-arrestin agonism confirmation | U2OS MC4R beta-arrestin recruitment, luminescence; scaled DMSO 0%, Melanotan II 100% | shares compounds with MC4R barr agon | 31% of 2,400 active | activation, % at 8.9 µM;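 active = mean activation across replicates above the hit cutoff set in the earlier primary screen, cut at about 8% in these data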
MOR DOR agonist – counter-screen for MC4R agonists: agonists of mu-delta opioid heterodimer; shares compounds with MC4R barr agon; U2OS PathHunter beta-arrestin, beta-gal luminescence; percent of deltorphin B response, DMSO zero; activation, % at 9.2 µM; 5.8% of 2,400 active; AID 602194;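 active = mean activation across replicates exceeds the hit threshold derived in the earlier primary screen, cut at about 18% in these data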;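 note: 100% = deltorphin B at 0.9 µM final and 0% = DMSO alone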
Numbers without * were called inactive; x = no result given. In the library only some 2.1% were active in any assay of this set; here they are far more common.

SMILES | MC4R barr agon | TLR9-MyD88 block | TLR4 MyD88 comp | beta cell repl | NOD2 RIPK2 PPI | MC4R antag cAMP | MC4R barr conf | MOR DOR agonist
COC(=O)c1ccc(C(=O)OC)c(NC(=O)CN2CCN(c3ccccc3)CC2)c1 | 14.6* | -11.2 | 4.0 | 0.2 | -4.4 | -3.2 | 14.2* | 14.1
COc1cc(/C=N/NC(=O)c2ccccn2)ccc1OC(=O)c1ccccc1Br | 12.5* | -13.5 | x | -3.0 | 10.5 | -1.5 | 5.5 | 1.0
O=C(CNC(=O)c1nn(Cc2ccccc2)c(=O)c2ccccc12)Nc1ccc(F)c(F)c1F | 3.1 | -1.3 | x | 2.0 | -2.7 | -0.9 | x | x
Cc1ccc([N+](=O)[O-])cc1NC(=S)NC(=O)c1c(Cl)cnn1C | 18.3* | -4.6 | x | -4.9 | -11.2 | 20.6 | -0.4 | 4.3
COc1ccc(-c2cc(C(=O)Nc3cnn(Cc4ccccc4C)c3)no2)cc1OC | 11.9* | -6.2 | 3.1 | -2.0 | -8.7 | -1.5 | 3.1 | 8.9
CC1CCc2sc(C(=O)OCC(=O)NCc3ccc(F)cc3)cc2C1 (configuration not stated) | 13.0* | 2.7 | 1.3 | 0.0 | 6.6 | -23.8 | 2.0 | 3.8
COc1ccc(N2CCN(C(=O)CCCNC(=O)Cn3cnc4sc(C)c(C)c4c3=O)CC2)cc1 | -2.0 | -1.3 | x | 0.3 | -11.3 | 8.6 | x | x
O=c1[nH]c2ccc(Cl)cc2c(O)c1-c1ccccc1 | 0.1 | -6.4 | 9.3 | -2.6 | -4.3 | 7.0 | x | x
O=C(Nc1ccc(N2CCCC2)cc1)c1ccc(Br)cc1 | 17.7* | 5.9 | x | -2.1 | -3.2 | 22.3 | 2.5 | 3.7
CC(NC(C(=O)c1ccccc1)c1ccccc1)c1ccccc1 (configuration not stated) | 11.8* | 0.4 | x | x | -3.7 | 14.7 | 0.2 | 5.6
CCOc1ncccc1C(=O)NCc1ccc(C)cc1 | -0.7 | 7.7 | -7.7 | 0.0 | -7.1 | 3.0 | x | x
O=C(NNS(=O)(=O)c1ccc(F)cc1)c1cc2ccccc2cc1O | -0.1 | 7.4 | x | 3.5 | 2.3 | 11.4 | x | x
Cc1ccc(NC(=O)c2cc(S(=O)(=O)Nc3ccc(C)cc3)cs2)cc1 | 9.6* | -17.7 | -11.5 | -6.6 | 5.0 | -3.0 | 13.3* | 17.2
Cc1cccc(N2CCN(C(=O)c3cc(S(=O)(=O)N(C)C)ccc3N3CCCC3)CC2)c1C | 0.9 | -4.7 | -8.7 | -1.5 | 10.7 | 14.8 | x | x
Cc1ccc(OCC(=O)Nc2cccc(-c3nnc(-c4ccccc4)o3)c2)c(C)c1 | 35.0* | 1.0 | -7.8 | -2.3 | 0.8 | 7.5 | 7.5 | 3.6
COc1cc(NC(=O)c2cc3ccccc3o2)c(OC)cc1Cl | 13.1* | -6.0 | -5.3 | -1.3 | -12.1 | 3.4 | 7.7 | 8.4
O=C1OC(Nc2ccc(F)c([N+](=O)[O-])c2)c2ccccc21 (configuration not stated) | -0.4 | -8.4 | x | 0.2 | -5.0 | -2.0 | x | x
O=C(NCc1ccc2c(c1)OCO2)c1ccccc1Cl | 1.3 | -0.1 | x | -1.2 | -4.2 | 4.2 | x | x
O=C(CCC(=O)Nc1ccccc1Cl)NNC(=O)C1CCCCC1 | -1.7 | -12.7 | x | 5.5 | -17.2 | 6.2 | x | x
CCn1c(SCC(=O)NCC2CCCO2)nnc1-c1ccc(S(=O)(=O)N2CCN(C)CC2)cc1 (configuration not stated) | -0.4 | -14.1 | 10.8 | 0.2 | -2.0 | -3.6 | x | x
O=C(O)c1cccc(-n2sc3ccccc3c2=O)c1 | -3.1 | -0.3 | x | -3.4 | 3.9 | 13.7 | x | x
COc1ccc(CC(=O)OCC(=O)NCCc2ccccc2)cc1OC | -1.6 | 5.6 | -12.1 | 0.0 | -3.6 | 1.1 | x | x
CCSc1nnc(-c2ccc(C)cc2)c2ccccc12 | 0.5 | 2.1 | -7.8 | 0.0 | -14.5 | 8.7 | x | x
Cc1cc(C)cc(OCc2nnc(SCC(=O)N3CCN(c4ccccc4)CC3)o2)c1 | 10.0* | -1.1 | 6.8 | -1.9 | 2.8 | 0.3 | 4.0 | 12.0
CCOC(=O)CSc1nc2cc(OCC)ccc2cc1C#N | 30.8* | 12.6 | 14.7 | -3.8 | -0.8 | -1.8 | 4.9 | 9.7
SMILES | MC4R barr agon | TLR9-MyD88 block | TLR4 MyD88 comp | beta cell repl | NOD2 RIPK2 PPI | MC4R antag cAMP | MC4R barr conf | MOR DOR agonist
CC(=O)NC(Cc1cc(C)ccc1C)C(=O)N1CCN(C(=O)c2ccc([N+](=O)[O-])cc2)CC1 (configuration not stated) | -2.1 | -10.2 | x | -1.0 | -3.1 | -11.7 | x | x
CSCC[C@H](N)C(=O)NCC1CCC(C(=O)Nc2ccc3c(c2)OCO3)CC1 (some centres not stated) | -0.5 | 4.9 | x | -2.9 | -1.9 | 10.6 | x | x
C=CCn1c(SCC(=O)Nc2ccc(C(=O)OC(C)C)cc2)nnc1-c1cccs1 | 23.2* | -9.9 | 8.8 | 0.8 | -6.1 | 16.5 | 1.2 | 1.9
CC(C)CCNC(=O)c1c[nH]c2ccc(S(=O)(=O)N3CCOCC3)cc2c1=O | -3.3 | 5.2 | x | -4.5 | 2.2 | 5.1 | x | x
CCOc1cccc(C(=O)Nc2ccc(NC(=O)c3cc4ccccc4o3)c(OC)c2)c1 | 11.5* | -7.8 | x | -2.7 | 3.4 | 2.2 | 34.4* | 30.4*
O=C(NCc1ccc(-c2csnn2)cc1)c1cc(Cl)cc(Cl)c1 | 12.5* | -8.1 | x | -0.6 | 7.0 | 2.4 | 2.0 | 4.4
Cc1ccc(-c2csc(N(C)C(=O)c3c(C)nn(-c4ccccc4)c3Cl)n2)cc1 | 15.7* | 2.5 | -11.3 | -2.2 | -2.5 | 0.9 | 7.7 | 3.2
C#CCCc1cocc1/C=[N+](\[O-])c1ccc(C(=O)OCC)cc1 | -0.9 | 3.7 | x | -2.5 | 3.0 | -2.1 | x | x
Cc1cc(S(=O)(=O)Nc2cccnc2)c(C)s1 | -3.4 | 5.0 | -4.0 | 0.1 | -3.8 | 1.2 | x | x
COc1ccccc1C(=O)NNC(=O)CCCN1C(=O)/C(=C/c2cccs2)SC1=S | 22.9* | -5.4 | -6.5 | 0.7 | -6.8 | 0.3 | 6.7 | 4.3
O=C(NC1=C(Nc2ccc(Cl)cc2)C(=O)c2ccccc2C1=O)c1ccccc1 | -1.9 | -4.3 | -14.4 | -5.9 | -8.7 | -1.2 | x | x
Cc1cccc(NC(=S)N/N=C/c2ccc(Cl)c([N+](=O)[O-])c2)c1 | 22.1* | 2.1 | 2.0 | -2.5 | 1.3 | 18.2 | 5.4 | 8.8
COC(=O)c1ccccc1NC(=O)C1CC(c2ccccc2O)=NO1 (configuration not stated) | 13.8* | -10.7 | -8.8 | -2.4 | -12.9 | 6.2 | -1.7 | 3.7
CC(CC(=O)Nc1ccc2c(c1)c(=O)n(C)n2-c1ccc2ccccc2c1)C(F)(F)F (configuration not stated) | 9.7* | x | x | x | 3.1 | -22.4 | -2.1 | 5.4
COc1cccc(N2CCN(C(=O)CNC(=O)c3sc4ccccc4c3Cl)CC2)c1 | 69.5* | -1.0 | x | -1.0 | -16.2 | -3.6 | 2.5 | 2.9
Cc1ccc(CNC(=O)CN(C(=O)N2CCN(C)CC2)S(=O)(=O)c2ccc(C)cc2)cc1 | -2.7 | -0.2 | x | 6.3 | -2.4 | -2.3 | x | x

From PubChem BioAssay
